Data published in ChEMBL document CHEMBL1124858, “Methylsulfamic acid esters. A new chemical class of oral antiarthritic agents” (1990).
Values joined by “and” are separate entries in the source; they are usually repeats but may differ in a detail not shown here. Equal entries are not always repeated. Active and inactive are the calls of the source. The calls are words filed in the database; no cut-off is given here.

What was measured:
[1] = system: Rattus norvegicus; experiment: Evaluated for the carrageenan-induced pleural volume in rats at a dose of 100 mg/kg after peroral administration.; type: functional; details: route oral
Method in brief: (§1)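 Carrageenan-induced pleurisy in rats, Evans blue pleural effusion assay. Twenty oral doses, one per day, were given before carrageenan challenge. Pleural volume is mL ± SD, n = 6 per group, with % change from control and Dunnett's t test (p < 0.05).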

[2] = system: Rattus norvegicus; experiment: Evaluated for the adjuvant-induced arthritis edema of uninjected paw on 11-day after 1 mg/kg dose of peroral administration of the compound; details: route oral
[3] = system: Rattus norvegicus; experiment: Evaluated for the adjuvant-induced arthritis edema of uninjected paw on 11-day after 10 mg/kg dose of peroral administration of the compound; details: route oral
[4] = system: Rattus norvegicus; experiment: Evaluated for the […] on 32-day after 10 mg/kg dose of peroral administration of the compound; type: functional; details: route oral
Method in brief: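 Adjuvant-induced arthritic rat model with oral dosing from day 18 through day 50 post adjuvant. Edema was the volume change of the uninjected hind paw. The 11-day Δ is day 29 volume minus day 18 volume; the 32-day Δ is day 50 minus day 18. Values are mL ± SD against a vehicle control, by Dunnett's t test (p < 0.05).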

[5] = system: Rattus norvegicus; experiment: Evaluated for the carrageenan-induced pleural volume in rats at a dose of 4 mg/kg after peroral administration.; type: functional; details: route oral; method in brief: as §1
[6] = system: Rattus norvegicus; experiment: Evaluated for the adjuvant-induced arthritis edema of uninjected paw on 32-day after 3.16 mg/kg dose of peroral administration of the compound; details: route oral
[7] = species: Rattus norvegicus; experiment: Weight change of rat was determined; Not significant; type: functional, organism-based
Method in brief: (§2)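 In adjuvant arthritic rats dosed orally from day 18 through day 50 post adjuvant injection, weight change was compared with vehicle control by Dunnett's t test.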

[8] = species: Rattus norvegicus; experiment: 32-day X-ray(0= normal to 10= maximum joint destruction) was determined.; type: functional
Method in brief: (§3)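 Adjuvant-induced arthritic rats were dosed orally once daily from day 18 through day 50 after adjuvant injection, on a therapeutic regimen. The uninjected joint was X-rayed and scored blind at 32 days on an arbitrary scale from 0 (normal) to 10 (maximum joint destruction). Values are mean ± SD, compared with vehicle control by Dunnett's t test (p < 0.05).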

[9] = system: Mus musculus; experiment: Evaluated for the Delayed type hypersensitivity (DTH) response to methylated BSA (mBSA) in sensitive mice at a dose of 31.6.00 mg/kg after peroral administration; type: functional
Method in brief: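 Delayed-type hypersensitivity in mice: sensitized to mBSA on day 0, dosed orally on days 4, 5, 6 and 7, then challenged with mBSA in the left hind paw on day 7. Paw weight was measured 24 h after challenge. n = 10 per group. Result is % change from sensitized positive control, by Dunnett's t test. Negative control received Freund's complete adjuvant without mBSA.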

[10] = system: Rattus norvegicus; experiment: Evaluated for the adjuvant-induced arthritis edema of uninjected paw on 11-day after 3.16 mg/kg dose of peroral administration of the compound; details: route oral
[11] = system: Rattus norvegicus; experiment: Evaluated for the adjuvant-induced arthritis edema of uninjected paw on 32-day after 1 mg/kg dose of peroral administration of the compound; details: route oral
[12] = system: Rattus norvegicus; experiment: Evaluated for the adjuvant-induced arthritis edema of uninjected paw on 32-day after 31.6 mg/kg dose of peroral administration of the compound; details: route oral
[13] = system: Rattus norvegicus; experiment: Evaluated for the adjuvant-induced arthritis edema of uninjected paw on 11-day after 31.6 mg/kg dose of peroral administration of the compound; details: route oral
[14] = system: Mus musculus; experiment: Evaluated for the delayed type hypersensitivity (DTH) response to methylated BSA (mBSA) in sensitive mice after peroral administration of 50 mg/kg; type: functional; details: route oral
Method in brief: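 Mice were sensitized to mBSA on day 0, dosed orally on days 4, 5, 6 and 7, and challenged with mBSA in the left hind paw on day 7. Paw weight was measured 24 h after challenge, with 10 mice per group. Negative controls received Freund's complete adjuvant without mBSA.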

[15] = system: Rattus norvegicus; experiment: Evaluated for the adjuvant-induced arthritis edema of uninjected paw on 32-day after 10 mg/kg dose of peroral administration of the compound; details: route oral
[16] = species: Rattus norvegicus; experiment: Weight change of rat was determined; + = significant increase in weight change from control; type: functional, organism-based; method in brief: as §2
[17] = system: Rattus norvegicus; experiment: Evaluated for the carrageenan-induced pleural volume in rats at a dose of 3.16 mg/kg after peroral administration.; type: functional; details: route oral; method in brief: as §1
[18] = system: Rattus norvegicus; experiment: Evaluated for the adjuvant-induced arthritis edema of uninjected paw on 11-day after 100 mg/kg dose of peroral administration of the compound; details: route oral
[19] = species: Rattus norvegicus; experiment: X-rays scored on an arbitrary (0=normal to 10=max. joint destruction) scale in a blinded manner was determined; 32-day X-ray; type: functional; method in brief: as §3
[20] = system: Rattus norvegicus; experiment: Evaluated for the adjuvant-induced arthritis edema of uninjected paw on 32-day after 100 mg/kg dose of peroral administration of the compound; details: route oral

How did the Pleural volume [1] turn out when `CNS(=O)(=O)OCC(COc1ccccc1OC)OS(=O)(=O)NC` (stereo unspecified) was run?
The Pleural volume was 4.92 mL.

And the Edema [2]?
Its Edema is 0.1 mL.

What about the Edema [3] of the same compound?
The Edema was under -0.39 mL.

And the Edema [4]?
Its Edema is -0.41 mL and <-0.42 mL and <-0.61 mL.

What about the Pleural volume [5] of the same compound?
The Pleural volume was 5.2 mL.

What about the Edema [6] of the same compound?
Its Edema is under -0.38 mL.

What about the Weight change [7] of the same compound?
Its Weight change is “inactive”.

And the Score [8]?
Its Score is <5.82 and <5.77 and <6.9 and 7.8.

And the Paw weight [9]?
Its Paw weight is 179 mg.

And the Edema [10]?
Its Edema is under -0.14 mL.

What about the Edema [11] of the same compound?
Its Edema is under -0.23 mL.

Which Edema [12] does the source give for `CNS(=O)(=O)OC[C@H](COc1ccccc1OC)OS(=O)(=O)NC` here?
Its Edema is -0.03 mL.

What about the Score [8] of the same compound?
Its Score is 7.86.

And the Edema [13]?
The Edema was 0.16 mL.

`O=P1(N(CCCl)CCCl)NCCCO1` (stereo unspecified) [CYCLOPHOSPHAMIDE ANHYDROUS] was tested. Which Paw weight [14] did it give?
Its Paw weight is 153 mg.

Which results are given for `CNS(=O)(=O)OC[C@@H](COc1ccccc1OC)OS(=O)(=O)NC`?
Edema [3]: <-0.33 mL; Edema [15]: <-0.46 mL; Weight change [7]: inactive; Score [8]: <4.96 and 6.64

`COc1ccc2c(c1)c(CC(=O)O)c(C)n2C(=O)c1ccc(Cl)cc1` [INDOMETHACIN] was tested. Which Weight change [16] did it give?
Its Weight change is “Active”.

What about the Pleural volume [17] of the same compound?
Its Pleural volume is 3.5 mL.

And the Score [8]?
Its Score is 3.54 and <4.07 and <3.8 and <4.04.

For `COc1ccccc1OCC(O)CO` (stereo unspecified) [GUAIFENESIN], which Edema [18] is on record?
Its Edema is 0.07 mL.

And the Score [19]?
The Score was 8.83.

And the Edema [20]?
The Edema was -0.4 mL.

What about the Weight change [7] of the same compound?
The Weight change was “inactive”.
